According to article PMC11605122 (Nature Communications, 2024):

How the values were obtained:
[1] = tested on: BAT explants; experiment: OCR in BAT explants; assay type: in vivo, mouse; conditions: BAT explants of mice treated with G49 for 3 days
Procedure, shortened: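 BAT explants came from DIO mice given test compound or vehicle for 72 h. OCR was run as a Seahorse Mito Stress assay with 2 µM oligomycin A, 2 µM FCCP, then 10 µM rotenone plus 10 µM antimycin. OCR (pmol/min) came from O2 tension over time.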

[2] = body weight, HFD-fed; assay type: in vivo, mouse
[3] = tested on: primary mouse hepatocytes; experiment: insulin-induced AKT Ser473 phosphorylation in hepatocytes; assay type: cell-based; conditions: pre-treatment with G49
Procedure, shortened: (§1)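 Primary hepatocytes came from non-fasted male C57BL/6J mice fed HFD for 12 weeks, with or without in vivo treatment, by two-step collagenase perfusion. Cells were spun at 60 × g, purified on isotonic Percoll (1:1) at 230 × g and seeded on collagen. They were cultured 24 h at 37 °C, 5% CO2 before exposure to the test compound.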

[4] = peptide concentration in plasma; assay type: in vivo, mouse; conditions: DIO mice, 24 h post-injection, 100 nmol/kg s.c., n = 5; cAMP bioassay
Procedure, shortened: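 Plasma activity was read in a cAMP assay on CHO cells expressing human GLP-1R, in HBSS pH 7.4 with 25 mM HEPES, 0.1% BSA and 0.5 mM IBMX. Serial dilutions were run in duplicate for 30 min at RT with HTRF detection. Standards were reference peptide spiked into 0.2% (final) naïve plasma. Sample ratio = sample EC50/reference EC50; concentration = known top concentration/ratio.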

[5] = tested on: primary mouse hepatocytes; experiment: FGF21 release and gene expression in primary hepatocytes; assay type: cell-based; conditions: 500 nM G49, 16 h
Procedure, shortened: as §1

[6] = fatty acid oxidation in liver tissue; assay type: in vivo, mouse; conditions: DIO mice, G49, 72 h
Procedure, shortened: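 Frozen liver (30 mg) was homogenised in cold STE buffer (25 mM Tris-HCl, sucrose, 1 mM EDTA, pH 7.4), sonicated 10 s and spun at 420 × g for 10 min at 4 °C. The supernatant was used for the oxidation reaction. Radioactive acid-soluble metabolites were counted by scintillation and expressed as nmol/g liver/h.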

[7] = tested on: brown adipocytes; experiment: lipolysis in brown adipocytes; assay type: cell-based, mouse; conditions: G49, brown adipocytes, 500 nM, 4 h
[8] = tested on: brown adipocytes; experiment: brown adipocytes treated with serum of G49-treated mice; assay type: cell-based, mouse; conditions: serum from mice receiving G49 for 72 h
Procedure, shortened: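 Brown preadipocytes were immortalised by retroviral SV40 Large T (20% FBS, 8 μg/mL polybrene, 48 h) at 70–80% confluence. Differentiation began with 2 days in induction medium (0.5 μM dexamethasone, 0.5 mM IBMX, indomethacin, 1 μM rosiglitazone).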

[9] = blood glucose; assay type: in vivo, mouse
Procedure, shortened: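 DIO mice were fed 60%-fat HFD from 8 weeks of age, for 12 weeks (males) or 24 weeks (females); one male cohort was housed at 30 °C. The test compound was given s.c. every 2 days in 50 mM sodium phosphate/300 mM mannitol pH 6.9. Glucose and ketone bodies were read in tail-vein blood.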

[10] = plasma insulin; assay type: in vivo, mouse; conditions: DIO mice
Procedure, shortened: (§2)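 Plasma ALT was read with Reflotron strips and plasma TGs by colorimetric assay. Serum FGF21 and plasma adiponectin and insulin were measured by ELISA.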

[11] = F4/80 and TH immunostaining of eWAT; assay type: in vivo, mouse; conditions: G49, 6 h
[12] = energy expenditure; assay type: in vivo, mouse; conditions: DIO mice, G49, day 3, light and dark phases
Procedure, shortened: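 Mice entered metabolic cages 2 days before the first s.c. dose, which was given every 2 days. Indirect calorimetry parameters were then recorded for the following 3 days.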

[13] = plasma ALT; assay type: in vivo, mouse; conditions: DIO mice
Procedure, shortened: as §2

[14] = tested on: brown adipocytes; experiment: fatty acid oxidation in brown adipocytes; assay type: cell-based, mouse; conditions: G49, brown adipocytes
Procedure, shortened: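 Palmitate oxidation to CO2 and to acid-soluble material (acyl-carnitine, Krebs cycle intermediates, acetyl-CoA) was measured in primary hepatocytes or differentiated brown adipocytes, with or without 500 nM test compound.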

[15] = gene expression in mouse tissues/SVF; assay type: in vivo

HSQGTFTSDYSKYLEEEAVRLFIC (40 kDa PEG) WLMNT-amide acetate salt [G49]
basal and maximal respiration [1]: increased basal and maximal respiration in BAT explants
body weight ([2]; Adipoq−/− DIO mice, G49, 3–7 days): body weight stabilized in the period of 3–7 days in Adipoq^−/− mice
body weight ([2]; DIO female mice, G49, 1 week): Body weight loss in the absence of a reduction in cumulative food intake
body weight ([2]; DIO mice, G49 + Ex9-39 + GCGRant): failed to decrease body weight in the presence of both antagonists
body weight loss ([2]; DIO mice, G49 without ATGLi, 72 h): 11.8 ± 0.51%
body weight loss ([2]; DIO mice, G49 without antagonist, day 7 (antagonist experiment)): 23.2 ± 1.45%
body weight ([2]; FGF21Alb-KO mice, HFD, G49, 3–7 days): body weight stabilized in G49-treated FGF21^Alb-KO mice in the period of 3–7 days
body weight ([2]; UCP1−/− mice, HFD, G49, beyond 72 h): did not lose weight beyond this time-point
effect in lean mice ([2]; lean mice, G49): mild and changes were found only in the short-term body weight loss, the early lipolytic response and the reduction of eWAT
body weight loss ([2]; male DIO mice, G49 20 nmol/kg, 1 week): 6.9 ± 0.89%
body weight loss ([2]; male mice, normal cycle, G49, 1 week): 16.1 ± 0.72%
body weight loss ([2]; male mice, reversed light/dark cycle, G49, 1 week): 20.1 ± 0.49%
insulin-induced AKT Ser473 phosphorylation [3]: increased insulin sensitivity manifested by elevations in insulin-induced AKTSer473 phosphorylation
peptide plasma level [4]: 121.7 ± 12.88 nM
FGF21 release and Sir2 expression [5]: increased FGF21 levels released to the culture medium and Sir2 expression
hepatic fatty acid oxidation [6]: concomitant increase in hepatic Cpt1a and Ppara mRNAs (Fig. 3J) and fatty acid oxidation (FAO)
lipolysis [7]: up-regulated lipolysis
Ucp1 mRNA and UCP1 protein [8]: increased Ucp1 mRNA and UCP1 protein levels
blood glucose and adiposity ([9]; female DIO mice, G49, 1 week): efficacy of G49 in reducing blood glucose and adiposity was also found in female mice
blood glucose and adiposity ([9]; male DIO mice at thermoneutrality (30 °C), G49): in male mice housed at thermoneutrality
plasma insulin ([10]; G49 + ATGLi, 6 h): plasma insulin was partly reduced
peak in insulin secretion ([10]; G49 + Ex9-39, 6 h): Ex9-39 totally abolished this increase
peak in insulin secretion ([10]; G49 + GCGRant, 6 h): partially blocked by the GCGRant
plasma insulin, early ([10]; G49, 6 h): a rise in plasma insulin
F4/80 and TH positive immune cells [11]: F4/80 and Tyrosine Hydroxylase (TH) positive immune cells were found in some eWAT areas
energy expenditure [12]: a significant increase in EE
ALT elevation ([13]; G49 + GCGRant, 6 h): hepatic lipid overload and ALT elevation were not observed
ALT activity ([13]; G49, 6 h): an increase in lipid accumulation analyzed by H&E and oil-red O staining of liver sections, liver-to-body weight ratio, and alanine aminotransferase (ALT) activity
Cpt1b expression and FAO [14]: increased Cpt1b gene expression and FAO
hepatic Cpt1a and Ppara mRNAs ([15]; DIO mice, G49): concomitant increase in hepatic Cpt1a and Ppara mRNAs
hepatic Srebf1 and Fasn mRNA ([15]; DIO mice, G49 + ATGLi, 6 h): Srebf1 and Fasn mRNAs were reduced
liver Fgf21 mRNA upregulation ([15]; DIO mice, G49 + ATGLi, 72 h): G49-mediated Fgf21 mRNA upregulation in the liver was also abolished
hepatic Fasn and Srebf1 mRNA ([15]; DIO mice, G49 + GCGRant, 6 h): reduced by the presence of GCGRant
thermogenic-related genes in BAT ([15]; DIO mice, G49, 1 week): increase in thermogenic-related genes (Cpt1b, Dio2, CoxIVi1, Ucp1, Th, Fgf21)
Th mRNA in BAT ([15]; DIO mice, G49 with blockade of GCGR): maintained G49-mediated increase in Th mRNA levels
Fgf21 mRNA in BAT ([15]; FGF21Alb-KO mice, G49, 72 h): Fgf21 mRNA upregulation was not observed in BAT
Fgf21 mRNA in eWAT and iWAT ([15]; FGF21Alb-KO mice, G49, 72 h): Fgf21 mRNA levels were upregulated in eWAT and iWAT
Th and cytokine mRNA in SVF ([15]; SVF of eWAT, G49, 6 h and 24 h): an increase of Th mRNA at 6 h and a peak of Il14, Il10, and Il13 that declined at 24 h post-G49 treatment
angiogenesis and beiging-related genes ([15]; eWAT, G49, 1 week): Increases in angiogenesis (Vegf) and beiging-related genes (Cidea, Prdm16, CoxIVi1, Ucp1, Th, Cpt1a)
M2 markers and Th mRNA ([15]; eWAT, G49, 6 h): upregulated mRNA levels of M2 markers (Arg1, Il10, Tgfb) as well as Th
Acta2, Tgfb, Mmp9 mRNA ([15]; eWAT, G49, 6 h and day 7): transient increase in Acta2, Tgfb, and Mmp9 mRNA levels that declined at day 7
Srebf1 and Fasn mRNA ([15]; liver, DIO mice, G49, 6 h): both were elevated at 6 h post-G49 treatment
